Here are results for 3 compounds from ChEMBL document CHEMBL5653631, “A Potent and Selective ULK1 Inhibitor Suppresses Autophagy and Sensitizes Cancer Cells to Nutrient Stress” (iScience, 2018).

Test [1] addresses T1, Serine/threonine-protein kinase ULK3 (Homo sapiens) (UniProt Q6PHR2).
T1 sequence (whole entry): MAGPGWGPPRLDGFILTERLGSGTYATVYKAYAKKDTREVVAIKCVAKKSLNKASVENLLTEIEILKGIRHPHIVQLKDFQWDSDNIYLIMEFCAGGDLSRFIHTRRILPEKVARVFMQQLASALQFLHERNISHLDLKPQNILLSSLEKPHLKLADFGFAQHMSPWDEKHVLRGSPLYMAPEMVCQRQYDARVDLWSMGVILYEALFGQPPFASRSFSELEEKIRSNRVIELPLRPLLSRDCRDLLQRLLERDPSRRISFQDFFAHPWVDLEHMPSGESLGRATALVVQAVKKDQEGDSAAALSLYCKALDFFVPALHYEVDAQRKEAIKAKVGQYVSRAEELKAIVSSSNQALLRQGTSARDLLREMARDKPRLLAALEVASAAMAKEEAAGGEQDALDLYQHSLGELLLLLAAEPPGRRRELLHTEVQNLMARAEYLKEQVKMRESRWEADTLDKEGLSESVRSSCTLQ
The test can be described thus: Inhibition of human recombinant ULK3 at 40 nM in presence of ATP by radiometric assay relative to control.

Test [2] deals with Serine/threonine-protein kinase PAK 6 (Homo sapiens) (UniProt Q9NQU5). The test can be described thus: Inhibition of human recombinant PAK6 at 40 nM in presence of ATP by radiometric assay relative to control.
Chain of Serine/threonine-protein kinase PAK 6 (Homo sapiens) (Q9NQU5 whole entry, looked up): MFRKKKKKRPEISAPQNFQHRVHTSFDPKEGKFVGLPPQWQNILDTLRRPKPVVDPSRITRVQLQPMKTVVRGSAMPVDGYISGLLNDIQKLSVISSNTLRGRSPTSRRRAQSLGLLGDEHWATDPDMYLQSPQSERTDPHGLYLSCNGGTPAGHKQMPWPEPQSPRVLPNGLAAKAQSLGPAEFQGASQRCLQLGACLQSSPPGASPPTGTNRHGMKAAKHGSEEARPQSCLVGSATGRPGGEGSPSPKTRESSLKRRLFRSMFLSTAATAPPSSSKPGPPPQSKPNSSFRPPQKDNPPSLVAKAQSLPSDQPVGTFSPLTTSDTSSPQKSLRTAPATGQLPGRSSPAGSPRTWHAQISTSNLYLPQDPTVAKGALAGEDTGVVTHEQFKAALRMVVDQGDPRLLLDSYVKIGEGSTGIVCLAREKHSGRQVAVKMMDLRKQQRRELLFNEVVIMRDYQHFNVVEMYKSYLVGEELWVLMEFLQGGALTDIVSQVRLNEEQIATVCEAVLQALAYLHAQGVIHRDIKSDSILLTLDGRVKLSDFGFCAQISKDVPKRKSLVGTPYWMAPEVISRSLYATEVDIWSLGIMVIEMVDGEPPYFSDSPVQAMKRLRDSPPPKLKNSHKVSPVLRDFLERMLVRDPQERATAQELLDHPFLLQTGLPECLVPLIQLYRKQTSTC
Test [3] concerns the target Cyclin-dependent kinase 4 (Homo sapiens) (UniProt P11802). The test can be described thus: Inhibition of human recombinant CDK4 at 40 nM related to control ULK1.
For test [4], the target named is Serine/threonine-protein kinase pim-3 (Homo sapiens) (UniProt Q86V86). The test can be described thus: Inhibition of human recombinant PIM3 at 40 nM in presence of ATP by radiometric assay relative to control.
In test [5] the target is Mast/stem cell growth factor receptor Kit (Homo sapiens) (UniProt P10721). The test can be described thus: Inhibition of human recombinant KIT at 500 nM in presence of ATP by radiometric assay relative to control.
Chain of Mast/stem cell growth factor receptor Kit (Homo sapiens) (P10721 whole entry): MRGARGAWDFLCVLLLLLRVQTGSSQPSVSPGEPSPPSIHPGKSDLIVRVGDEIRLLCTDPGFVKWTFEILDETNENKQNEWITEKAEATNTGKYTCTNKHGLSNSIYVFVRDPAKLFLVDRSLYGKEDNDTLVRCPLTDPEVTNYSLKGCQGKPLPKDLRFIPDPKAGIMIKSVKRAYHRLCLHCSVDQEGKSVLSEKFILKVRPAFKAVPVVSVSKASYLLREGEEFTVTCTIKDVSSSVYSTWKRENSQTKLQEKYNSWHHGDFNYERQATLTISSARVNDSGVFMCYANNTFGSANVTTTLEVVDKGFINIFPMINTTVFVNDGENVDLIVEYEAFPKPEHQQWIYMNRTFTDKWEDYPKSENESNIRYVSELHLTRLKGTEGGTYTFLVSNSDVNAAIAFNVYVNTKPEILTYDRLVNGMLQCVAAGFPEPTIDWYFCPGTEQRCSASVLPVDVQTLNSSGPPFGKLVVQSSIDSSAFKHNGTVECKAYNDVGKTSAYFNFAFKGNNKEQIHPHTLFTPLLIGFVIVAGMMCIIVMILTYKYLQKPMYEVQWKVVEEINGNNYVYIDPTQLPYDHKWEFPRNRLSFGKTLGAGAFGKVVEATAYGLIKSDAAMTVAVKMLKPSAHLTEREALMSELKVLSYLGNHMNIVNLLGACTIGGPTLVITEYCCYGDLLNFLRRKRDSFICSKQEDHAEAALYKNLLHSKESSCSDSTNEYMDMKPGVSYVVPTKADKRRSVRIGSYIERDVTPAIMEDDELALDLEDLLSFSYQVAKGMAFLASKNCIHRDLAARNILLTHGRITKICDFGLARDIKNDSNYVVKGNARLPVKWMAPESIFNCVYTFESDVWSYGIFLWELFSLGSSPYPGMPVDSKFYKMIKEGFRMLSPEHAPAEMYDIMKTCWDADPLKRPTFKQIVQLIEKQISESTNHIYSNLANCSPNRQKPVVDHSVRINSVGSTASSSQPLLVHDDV
For test [6], the target named is T2, Ephrin type-B receptor 3 (Homo sapiens) (UniProt P54753).
T2 sequence (whole entry): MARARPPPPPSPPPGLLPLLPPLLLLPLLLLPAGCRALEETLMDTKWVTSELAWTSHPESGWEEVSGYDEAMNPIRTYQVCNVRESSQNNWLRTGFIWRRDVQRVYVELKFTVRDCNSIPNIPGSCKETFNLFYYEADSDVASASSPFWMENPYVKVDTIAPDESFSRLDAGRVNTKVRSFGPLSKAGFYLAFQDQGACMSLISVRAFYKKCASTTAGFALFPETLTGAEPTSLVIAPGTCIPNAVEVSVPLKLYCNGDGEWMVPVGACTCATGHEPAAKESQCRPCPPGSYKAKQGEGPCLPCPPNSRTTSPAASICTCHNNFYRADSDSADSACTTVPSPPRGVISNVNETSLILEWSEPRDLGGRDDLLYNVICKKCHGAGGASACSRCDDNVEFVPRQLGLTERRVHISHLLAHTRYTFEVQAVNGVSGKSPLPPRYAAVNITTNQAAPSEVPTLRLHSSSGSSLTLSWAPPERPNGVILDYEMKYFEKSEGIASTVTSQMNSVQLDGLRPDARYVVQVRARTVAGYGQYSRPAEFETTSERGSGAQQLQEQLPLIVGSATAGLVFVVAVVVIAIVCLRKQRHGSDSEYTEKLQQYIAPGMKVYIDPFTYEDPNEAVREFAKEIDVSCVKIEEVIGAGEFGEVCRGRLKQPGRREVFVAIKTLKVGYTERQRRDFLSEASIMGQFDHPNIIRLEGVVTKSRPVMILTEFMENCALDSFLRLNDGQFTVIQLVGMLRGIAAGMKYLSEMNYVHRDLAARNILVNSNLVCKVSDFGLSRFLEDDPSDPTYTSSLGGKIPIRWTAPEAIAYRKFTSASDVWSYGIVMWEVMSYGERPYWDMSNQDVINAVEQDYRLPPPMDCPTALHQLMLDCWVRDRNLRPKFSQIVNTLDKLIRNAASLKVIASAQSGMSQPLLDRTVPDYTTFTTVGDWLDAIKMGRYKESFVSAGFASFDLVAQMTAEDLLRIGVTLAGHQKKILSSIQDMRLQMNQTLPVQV
The test can be described thus: Inhibition of human recombinant EphB3 at 500 nM in presence of ATP by radiometric assay relative to control.

The target of test [7] is Serine/threonine-protein kinase PLK3 (Homo sapiens) (UniProt Q9H4B4). The test can be described thus: Inhibition of human recombinant PLK3 at 500 nM in presence of ATP by radiometric assay relative to control.
Chain of Serine/threonine-protein kinase PLK3 (Homo sapiens) (Q9H4B4 whole entry, looked up): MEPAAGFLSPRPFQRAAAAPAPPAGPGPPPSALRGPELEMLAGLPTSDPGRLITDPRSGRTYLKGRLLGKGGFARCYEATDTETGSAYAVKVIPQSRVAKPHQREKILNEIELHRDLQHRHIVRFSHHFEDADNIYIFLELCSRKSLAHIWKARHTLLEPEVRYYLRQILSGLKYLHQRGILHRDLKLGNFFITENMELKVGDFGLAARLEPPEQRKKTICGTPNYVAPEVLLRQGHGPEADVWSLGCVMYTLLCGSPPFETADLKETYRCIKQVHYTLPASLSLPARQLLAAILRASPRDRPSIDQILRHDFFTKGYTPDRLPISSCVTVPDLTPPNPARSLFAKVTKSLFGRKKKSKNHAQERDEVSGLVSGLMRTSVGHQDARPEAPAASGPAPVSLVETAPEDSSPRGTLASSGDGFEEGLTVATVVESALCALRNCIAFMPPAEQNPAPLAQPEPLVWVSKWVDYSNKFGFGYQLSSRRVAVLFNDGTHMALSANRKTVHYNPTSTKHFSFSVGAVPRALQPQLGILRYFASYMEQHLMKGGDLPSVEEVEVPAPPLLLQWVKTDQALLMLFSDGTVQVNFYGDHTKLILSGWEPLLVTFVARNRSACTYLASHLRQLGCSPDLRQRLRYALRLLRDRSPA
In test [8] the target is Serine/threonine-protein kinase 4 (Homo sapiens) (UniProt Q13043). The test can be described thus: Inhibition of human recombinant MST1 at 15 nM related to control ULK1.
Chain of Serine/threonine-protein kinase 4 (Homo sapiens) (Q13043 whole entry, looked up): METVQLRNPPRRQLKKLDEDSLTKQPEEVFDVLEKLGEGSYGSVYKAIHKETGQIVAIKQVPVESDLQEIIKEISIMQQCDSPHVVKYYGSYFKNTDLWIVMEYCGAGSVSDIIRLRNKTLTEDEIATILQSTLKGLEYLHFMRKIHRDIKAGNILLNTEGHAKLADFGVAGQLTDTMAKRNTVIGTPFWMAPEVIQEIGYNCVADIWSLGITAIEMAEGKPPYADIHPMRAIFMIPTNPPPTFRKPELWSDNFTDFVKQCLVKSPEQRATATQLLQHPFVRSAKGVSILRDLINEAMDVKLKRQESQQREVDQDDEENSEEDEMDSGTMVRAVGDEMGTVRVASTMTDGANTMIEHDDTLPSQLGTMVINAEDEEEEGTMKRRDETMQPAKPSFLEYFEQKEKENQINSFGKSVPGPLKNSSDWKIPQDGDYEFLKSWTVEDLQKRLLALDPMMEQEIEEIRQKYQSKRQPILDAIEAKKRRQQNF
Test [9] deals with T3, G protein-coupled receptor kinase 3 (Homo sapiens) (UniProt P35626).
T3 sequence (whole entry): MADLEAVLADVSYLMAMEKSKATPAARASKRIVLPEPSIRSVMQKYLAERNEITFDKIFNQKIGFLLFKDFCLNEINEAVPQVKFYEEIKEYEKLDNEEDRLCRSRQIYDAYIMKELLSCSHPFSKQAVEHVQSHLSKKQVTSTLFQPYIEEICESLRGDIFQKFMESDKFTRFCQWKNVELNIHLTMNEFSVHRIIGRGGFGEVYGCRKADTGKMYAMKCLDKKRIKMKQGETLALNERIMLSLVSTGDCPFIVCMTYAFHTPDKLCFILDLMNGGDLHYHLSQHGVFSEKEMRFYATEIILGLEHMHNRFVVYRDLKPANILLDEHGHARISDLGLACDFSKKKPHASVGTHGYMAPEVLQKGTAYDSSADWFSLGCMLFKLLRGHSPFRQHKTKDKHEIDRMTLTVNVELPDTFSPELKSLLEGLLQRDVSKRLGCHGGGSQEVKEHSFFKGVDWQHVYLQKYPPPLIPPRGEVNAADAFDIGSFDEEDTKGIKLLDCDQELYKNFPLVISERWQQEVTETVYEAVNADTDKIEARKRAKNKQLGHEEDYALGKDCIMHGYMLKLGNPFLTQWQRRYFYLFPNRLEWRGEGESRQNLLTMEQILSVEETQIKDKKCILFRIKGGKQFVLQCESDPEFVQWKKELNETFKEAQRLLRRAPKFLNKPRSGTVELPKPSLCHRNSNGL
The test can be described thus: Inhibition of human recombinant BARK2 at 15 nM in presence of ATP by radiometric assay relative to control. In short, it runs like this: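 Part of a radiometric in vitro activity panel of 327 recombinant human kinases. Each kinase was tested in duplicate at one inhibitor concentration. Activity remaining was expressed as a percentage of the vehicle control, and percent inhibition was taken as 100 minus that value.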

Test [10] deals with Rho-associated protein kinase 2 (Homo sapiens) (UniProt O75116). The test can be described thus: Inhibition of human recombinant ROCK2 at 15 nM related to control ULK1.
Chain of Rho-associated protein kinase 2 (Homo sapiens) (O75116 whole entry, looked up): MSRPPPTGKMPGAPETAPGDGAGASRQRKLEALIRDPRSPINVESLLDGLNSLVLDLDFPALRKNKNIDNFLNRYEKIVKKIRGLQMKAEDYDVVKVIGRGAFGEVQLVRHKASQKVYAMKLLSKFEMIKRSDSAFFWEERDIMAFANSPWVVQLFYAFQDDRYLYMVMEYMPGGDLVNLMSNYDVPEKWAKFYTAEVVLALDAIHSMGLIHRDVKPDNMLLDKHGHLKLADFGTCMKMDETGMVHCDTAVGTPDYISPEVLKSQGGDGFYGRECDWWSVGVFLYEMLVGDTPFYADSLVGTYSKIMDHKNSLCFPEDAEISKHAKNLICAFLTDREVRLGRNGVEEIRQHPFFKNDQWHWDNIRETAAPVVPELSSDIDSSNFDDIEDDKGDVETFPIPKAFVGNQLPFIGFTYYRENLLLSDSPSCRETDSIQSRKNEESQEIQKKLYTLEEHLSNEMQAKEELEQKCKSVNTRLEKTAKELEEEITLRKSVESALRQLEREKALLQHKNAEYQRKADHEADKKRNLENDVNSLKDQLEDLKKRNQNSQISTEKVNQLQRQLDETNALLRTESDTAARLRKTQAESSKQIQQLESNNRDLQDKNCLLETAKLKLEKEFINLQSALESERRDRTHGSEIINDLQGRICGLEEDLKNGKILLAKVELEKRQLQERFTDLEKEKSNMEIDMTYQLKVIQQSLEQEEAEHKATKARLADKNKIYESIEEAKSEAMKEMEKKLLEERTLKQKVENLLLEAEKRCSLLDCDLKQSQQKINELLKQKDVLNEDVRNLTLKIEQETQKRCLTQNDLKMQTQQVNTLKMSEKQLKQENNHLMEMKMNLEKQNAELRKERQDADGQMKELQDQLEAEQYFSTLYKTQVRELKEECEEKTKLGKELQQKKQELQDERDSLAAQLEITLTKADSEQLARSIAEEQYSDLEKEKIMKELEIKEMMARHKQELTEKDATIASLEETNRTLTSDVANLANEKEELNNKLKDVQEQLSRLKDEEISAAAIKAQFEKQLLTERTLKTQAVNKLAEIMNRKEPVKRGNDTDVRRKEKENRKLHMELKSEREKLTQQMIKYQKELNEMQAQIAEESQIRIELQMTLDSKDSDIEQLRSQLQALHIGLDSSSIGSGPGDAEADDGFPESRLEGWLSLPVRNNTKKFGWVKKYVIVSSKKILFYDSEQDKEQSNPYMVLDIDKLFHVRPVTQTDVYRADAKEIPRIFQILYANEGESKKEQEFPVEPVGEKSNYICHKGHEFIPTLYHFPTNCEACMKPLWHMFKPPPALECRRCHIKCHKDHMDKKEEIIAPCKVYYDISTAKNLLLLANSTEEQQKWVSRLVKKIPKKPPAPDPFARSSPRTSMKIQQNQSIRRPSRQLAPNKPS

Chain of Cyclin-dependent kinase 4 (Homo sapiens) (P11802 whole entry): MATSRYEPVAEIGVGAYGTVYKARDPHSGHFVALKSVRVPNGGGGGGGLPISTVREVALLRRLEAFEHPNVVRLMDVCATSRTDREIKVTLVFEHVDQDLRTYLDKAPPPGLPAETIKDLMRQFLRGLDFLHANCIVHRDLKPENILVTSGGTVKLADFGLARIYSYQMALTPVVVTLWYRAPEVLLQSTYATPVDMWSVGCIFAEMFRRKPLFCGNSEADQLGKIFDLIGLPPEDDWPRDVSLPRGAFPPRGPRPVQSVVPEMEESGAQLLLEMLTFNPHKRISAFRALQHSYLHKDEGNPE

One may read the inhibition as the drop in the measured response relative to a control, in per cent. In the case of `O=C(N[C@@H](C1CC1)C(F)(F)F)c1cc(-c2cnn3cc(-c4ccc(F)cc4)cnc23)cs1`, the inhibition came to 5% in [1], 7% in [2] and 0% in test [4]. Also, the fold change (FC) in test [3] came to 0.
As to `CNC(=O)c1ccccc1Oc1nc(Nc2cc(OC)c(OC)c(OC)c2)ncc1Br`, the results for the inhibition in test [5], in [6] and in [7] were 1%, 0% and 0%, respectively.
As for `CC(C)[C@H](NC(=O)c1cc(-c2cnn3cc(-c4ccc(OCCN5CCCCC5)cc4)cnc23)cs1)C(F)(F)F`, the fold change (FC) is 0.03 in [8] and 0 in test [10]. Besides, the inhibition in test [9] worked out at 0%.
